ChEMBL document CHEMBL3797120, “Identification of 1,2,3-triazole derivatives that protect pancreatic β cells against endoplasmic reticulum stress-mediated dysfunction and death through the inhibition of C/EBP-homologous protein expression” (Bioorg Med Chem, 2016)
Calls of active or inactive are those of the source. The calls are words filed in the database; no cut-off is given here.

Assays:
[1] = Effect on 20 mM glucose-stimulated insulin secretion in rat INS-1 cells preincubated for 24 hrs followed by glucose addition and subsequent incubation for 45 mins by ELISA; assay type: ADME, cell-based; conditions: ins1, 0.75 h
Procedure, shortened: (§1)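 INS-1 cells seeded at 1 × 10⁵/well and treated 24 h with compounds (with or without Tm). They were washed in Krebs-HEPES buffer pH 7.4 with 1% BSA, preincubated 1 h in 2.5 mM glucose, then stimulated 45 min with 2.5 or 20 mM glucose. Secreted insulin was measured by ELISA and normalized to Bradford total protein. The index is 20 mM/2.5 mM secretion from triplicate wells.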

[2] = molecular target: DNA damage-inducible transcript 3 protein (Rattus norvegicus) (UniProt Q62857); test: Inhibition of endoplasmic reticulum stress-induced CHOP activity in tunicamycin-treated rat INS-1 cells assessed as DNA fragmentation at 20 uM after 24 hrs by TUNEL assay (reference value: 15%); assay type: cell-based; set-up: scale not given: the % may be the effect or the level left; conditions: INS1
DNA damage-inducible transcript 3 protein (Rattus norvegicus), sequence (Q62857 whole entry, the tested form may be a part): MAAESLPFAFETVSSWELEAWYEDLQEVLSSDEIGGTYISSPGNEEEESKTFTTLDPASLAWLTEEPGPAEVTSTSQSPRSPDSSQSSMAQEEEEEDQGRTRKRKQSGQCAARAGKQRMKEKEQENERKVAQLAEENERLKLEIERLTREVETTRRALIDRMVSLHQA
Procedure, shortened: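 INS-1 cells seeded at 4 × 10⁴/well and treated 24 h with Tm 0.1 μg/ml plus 20 μM compound. Cells were fixed in 4% PFA, permeabilized, TUNEL-stained 1 h at 37°C, counterstained with DAPI, and imaged by high-content imaging. TUNEL+ percentage is mean ± SD of five images.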

[3] = tested on: Mus musculus; test: (§2) Antidiabetic activity in streptozotocin-induced diabetic C57BL/6 mouse model assessed as increase in level of insulin-positive beta cells per pancreatic islet at 20 mg/kg, ip administered for 5 consecutive days with streptozotocin followed by 2 more weeks compound addition without streptozotocin measured post last dose by DAPI staining-based confocal microscopy relative to control; assay type: functional, organism-based
[4] = Effect on basal CHOP mRNA expression in rat INS-1 cells at 10 uM after 2 to 8 hrs by qRT-PCR method; assay type: ADME, cell-based; conditions: ins1, 10 µM
Procedure, shortened: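 INS-1 cells seeded at 4 × 10⁵/well and exposed to DMSO or 10 μM compound without Tm for the indicated times. Total RNA (2 μg) was reverse transcribed. CHOP mRNA was measured by qRT-PCR with rat primers, normalized to rat cyclophilin A, and expressed as fold change.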

[5] = tested on: Mus musculus; test: as §2, with “total” for “increase in level of insulin-positive beta cells per”, “islet area” for “islet”, “(reference value: 21.3 +/- 4.4%)” for “relative to control”; assay type: functional
[6] = Cytoprotective activity against endoplasmic reticulum stress-induced cell death in tunicamycin-treated CHOP knock out C57BL/6 mouse primary pancreatic islet beta cells assessed as DNA fragmentation at 10 uM after 24 hrs by TUNEL assay (reference value: 18.7%); assay type: functional
Procedure, shortened: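 Primary islet cells isolated from CHOP−/− knockout mice (age-matched males), cultured in CMRL-1066 with 10% FBS, treated with compound (10 μM) plus tunicamycin (1 μg/ml) for 24 h. Cells fixed in 4% paraformaldehyde, permeabilized with 0.1% Triton X-100 in 0.1% sodium citrate, TUNEL stained (1 h, 37°C), co-stained for insulin and DAPI; % TUNEL+ insulin+ cells counted, five wells, islets from 3 mice.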

[7] = molecular target: DNA damage-inducible transcript 3 protein (Rattus norvegicus) (UniProt Q62857); test: Inhibition of endoplasmic reticulum stress-induced CHOP activity in rat INS-1 cells assessed as suppression of tunicamycin-induced caspase-3 cleavage at 20 uM after 2 to 24 hrs by Western blot method; assay type: cell-based; conditions: INS1
Procedure, shortened: (§3)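 INS-1 cells seeded at 8 × 10⁵ per 60-mm dish and treated with or without compound, with or without Tm, for the indicated times. Lysates (20 μg protein) were run on 7% SDS-PAGE and blotted with anti-caspase-3 and anti-PARP (1:1000) to detect cleavage. α-Tubulin served as loading control.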

[8] = tested on: INS1; test: Cytoprotective activity in endoplasmic reticulum stressed rat INS-1 cells assessed as rescue from tunicamycin-mediated reduction in cell viability at 10 uM after 72 hrs by CellTiter-Glo assay relative to control; assay type: functional
Procedure, shortened: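 INS-1 cells seeded at 3 × 10³/well and exposed for 72 h to Tm 0.1 μg/ml plus compound. Viability measured as ATP by CellTiter-Glo. Tm alone was set to 0% and DMSO without Tm to 100% rescue. Values are the mean of three experiments. EC50 was derived for survival.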

[9] = molecular target: DNA damage-inducible transcript 3 protein (Rattus norvegicus) (UniProt Q62857); test: Inhibition of endoplasmic reticulum stress-induced CHOP activity in rat INS-1 cells assessed as restoration of tunicamycin-mediated reduction of 20 mM glucose-stimulated insulin secretion preincubated for 24 hrs followed by glucose addition and subsequent incubation for 45 mins by ELISA; assay type: cell-based; conditions: INS1; procedure, shortened: as §1
[10] = Effect on growth rate of rat INS-1 cells at 2.5 to 10 uM after 72 hrs by CellTiter-Glo assay relative to control; assay type: cell-based; conditions: ins1, 72 h
Procedure, shortened: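 INS-1 cells grown with compound alone (no stressor) and viability/growth read by CellTiter-Glo, compared with DMSO-treated cells.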

[11] = molecular target: DNA damage-inducible transcript 3 protein (Rattus norvegicus) (UniProt Q62857); test: Inhibition of endoplasmic reticulum stress-induced CHOP activity in rat INS-1 cells assessed as decrease in brefeldin A-induced cell death by measuring cell viability at 5 to 20 uM after 72 hrs by CellTiter-Glo assay; assay type: cell-based; conditions: INS1
Procedure, shortened: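 INS-1 cells treated 72 h with or without brefeldin A 0.2 μg/ml in the presence of DMSO or compound at indicated concentrations. Viability measured by CellTiter-Glo. Means ± SD of quadruplicates.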

[12] = molecular target: DNA damage-inducible transcript 3 protein (Mus musculus) (UniProt P35639); test: Inhibition of endoplasmic reticulum stress-induced CHOP activity in tunicamycin-treated C57BL/6 mouse primary pancreatic islet beta cells assessed as DNA fragmentation at 10 uM after 24 hrs by TUNEL assay (reference value: 40.4%); set-up: scale not given: the % may be the effect or the level left
DNA damage-inducible transcript 3 protein (Mus musculus), sequence (P35639 whole entry, the tested form may be a part): as the sequence (Q62857 whole entry, the tested form may be a part) above, with A9T, F10L, A70T, S74R, D97E, A111P, A114P, L142Q counted along it
Procedure, shortened: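 Primary islet cells from C57BL/6 mice were cultured in CMRL-1066/10% FBS and treated 24 h with Tm 1 μg/ml plus 10 μM compound or DMSO. Cells were fixed in 4% PFA, permeabilized in Triton/citrate, TUNEL-stained (1 h, 37°C), and co-stained for insulin and DAPI. TUNEL+ insulin+ cells were counted as mean ± SD of five wells (~50 islets, 3 mice).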

[13] = Inhibition of endoplasmic reticulum stress-mediated upregulation of CHOP mRNA expression in tunicamycin-treated rat INS-1 cells after 2 to 8 hrs by qRT-PCR method; assay type: functional, cell-based; conditions: INS1
Procedure, shortened: (§4)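 INS-1 cells seeded at 4 × 10⁵/well and treated with Tm 0.1 μg/ml plus compound, either for 8 h at indicated concentrations or for indicated times at 10 μM. CHOP mRNA was measured by qRT-PCR with rat primers, normalized to rat cyclophilin A, and reported as fold change.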

[14] = tested on: INS1; test: Cytoprotective activity in endoplasmic reticulum stressed rat INS-1 cells assessed as rescue from tunicamycin-mediated reduction in cell survival after 72 hrs by CellTiter-Glo assay; conditions: INS1, 72 h
[15] = molecular target: DNA damage-inducible transcript 3 protein (Rattus norvegicus) (UniProt Q62857); test: Inhibition of endoplasmic reticulum stress-induced CHOP activity in rat INS-1 cells assessed as suppression of tunicamycin-induced PARP cleavage at 20 uM after 2 to 24 hrs by Western blot method; assay type: cell-based; conditions: INS1; procedure, shortened: as §3
[16] = tested on: Mus musculus; test: Antidiabetic activity in streptozotocin-induced diabetic C57BL/6 mouse model assessed as decrease in blood glucose level at 20 mg/kg, ip administered for 5 consecutive days with streptozotocin followed by 2 more weeks compound addition without streptozotocin measured every 3 day of compound dosing by glucometer relative to control; assay type: functional, organism-based
Procedure, shortened: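 Ten-week-old male C57BL/6 mice given STZ 50 mg/kg i.p. (in Na-citrate) once daily for 5 days, together with test agent 20 mg/kg i.p. (2 mg/ml in 10% DMSO/saline; n = 7) or vehicle (n = 6). Dosing without STZ then continued for 2 more weeks. Fasting (5 h) tail blood glucose read by glucometer every third day.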

[17] = Inhibition of endoplasmic reticulum stress-mediated upregulation of CHOP protein expression in tunicamycin-treated rat INS-1 cells at 20 uM after 2 to 8 hrs by Western blot method; assay type: functional, cell-based; conditions: INS1
Procedure, shortened: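 INS-1 cells seeded at 8 × 10⁵ per 60-mm dish and treated with Tm and 20 μM compound or DMSO. Lysates (20 μg protein) were run on 7% SDS-PAGE and blotted with anti-CHOP (1:1000). α-Tubulin served as loading control.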

[18] = Effect on 2.5 mM glucose-stimulated insulin secretion in rat INS-1 cells preincubated for 24 hrs followed by glucose addition and subsequent incubation for 45 mins by ELISA; assay type: ADME, cell-based; conditions: ins1, 0.75 h; procedure, shortened: as §1
[19] = Inhibition of endoplasmic reticulum stress-mediated upregulation of CHOP mRNA expression in tunicamycin-treated rat INS-1 cells at 10 uM by qRT-PCR method; assay type: functional, cell-based; conditions: INS1, TDE = time-dependent effect; procedure, shortened: as §4
[20] = molecular target: DNA damage-inducible transcript 3 protein (Rattus norvegicus) (UniProt Q62857); test: Inhibition of endoplasmic reticulum stress-induced CHOP activity in rat INS-1 cells assessed as decrease in sodium palmitate-induced cell death by measuring cell viability at 2.5 to 20 uM after 72 hrs by CellTiter-Glo assay; assay type: cell-based; conditions: INS1
Procedure, shortened: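 INS-1 cells switched to DMEM/1% FBS/1% BSA and stressed with sodium palmitate (from 5 mM stock in 5% BSA; final 0.2 mM). Treated 72 h with DMSO or compound. Viability measured by CellTiter-Glo. Means ± SD of quadruplicates.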

[21] = molecular target: DNA damage-inducible transcript 3 protein (Mus musculus) (UniProt P35639); test: Inhibition of endoplasmic reticulum stress-induced CHOP activity in mouse BetaTC6 cells assessed as decrease in tunicamycin-induced cell death by measuring cell viability at 2.5 to 20 uM after 72 hrs by CellTiter-Glo assay; assay type: cell-based; conditions: Beta-TC6
Procedure, shortened: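 βTC6 mouse insulinoma cells (DMEM, 15% FBS) seeded at 3 × 10³/well and treated 72 h with Tm 0.25 μg/ml plus DMSO or compound. Viability measured by CellTiter-Glo and expressed as fold change versus Tm alone = 1. Means ± SD of triplicates.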

CCc1ccc(-n2nnc(C(=O)Nc3cccc(F)c3)c2C)cc1
Activity [1]: Non-toxic
Activity [2]: 1.5%
Activity [3]: Active
Activity [4]: Non-toxic
Activity [5]: 44.2%
Activity [6]: 14.6%
inhibition [7]: Active
%max [8]: 87%
inhibition [9]: Active
Activity [10]: Non-toxic
inhibition [11]: Active
Activity [12]: 9%
inhibition [13]: Dose-dependent effect
EC50 [14]: 2.8 µM
inhibition [15]: Active
Activity [16]: Active
inhibition [17]: Active
Activity [18]: Non-toxic
inhibition [19]: tde
inhibition [20]: Active
inhibition [21]: Active
